Measured values: ChEMBL document CHEMBL1140872, “Discovery of a potent and selective inhibitor for human carbonyl reductase 1 from propionate scanning applied to the macrolide zearalenone” (Bioorg Med Chem, 2009)

How the values were obtained:
[1] = biological target: Serine/threonine-protein kinase pim-3 (Homo sapiens) (UniProt Q86V86); experiment: Binding affinity to human recombinant PIM3 expressed in Escherichia coli assessed as thermal shift by differential scanning fluorimetry
Procedure, shortened: (§1)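 Thermal-shift (DSF) binding assay with purified recombinant catalytic domains or proteins carrying an N- or C-terminal His6 tag or GST fusion. Purity was >95% by SDS/PAGE and identity was confirmed by MS. Protein was at 2 µM final in 10 mM HEPES pH 7.5 and 150 mM NaCl. Tm shift is reported, with 2 °C as the threshold for binding.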

Homo sapiens = species on record: Homo sapiens; experiment: Binding affinity to human recombinant DYRK1 expressed in Escherichia coli assessed as thermal shift by differential scanning fluorimetry; procedure, shortened: as §1
[2] = biological target: Tyrosine-protein kinase Fes/Fps (Homo sapiens) (UniProt P07332); experiment: Binding affinity to human recombinant FES expressed in Escherichia coli assessed as thermal shift by differential scanning fluorimetry; procedure, shortened: as §1
Chain of Tyrosine-protein kinase Fes/Fps (Homo sapiens) (P07332 whole entry): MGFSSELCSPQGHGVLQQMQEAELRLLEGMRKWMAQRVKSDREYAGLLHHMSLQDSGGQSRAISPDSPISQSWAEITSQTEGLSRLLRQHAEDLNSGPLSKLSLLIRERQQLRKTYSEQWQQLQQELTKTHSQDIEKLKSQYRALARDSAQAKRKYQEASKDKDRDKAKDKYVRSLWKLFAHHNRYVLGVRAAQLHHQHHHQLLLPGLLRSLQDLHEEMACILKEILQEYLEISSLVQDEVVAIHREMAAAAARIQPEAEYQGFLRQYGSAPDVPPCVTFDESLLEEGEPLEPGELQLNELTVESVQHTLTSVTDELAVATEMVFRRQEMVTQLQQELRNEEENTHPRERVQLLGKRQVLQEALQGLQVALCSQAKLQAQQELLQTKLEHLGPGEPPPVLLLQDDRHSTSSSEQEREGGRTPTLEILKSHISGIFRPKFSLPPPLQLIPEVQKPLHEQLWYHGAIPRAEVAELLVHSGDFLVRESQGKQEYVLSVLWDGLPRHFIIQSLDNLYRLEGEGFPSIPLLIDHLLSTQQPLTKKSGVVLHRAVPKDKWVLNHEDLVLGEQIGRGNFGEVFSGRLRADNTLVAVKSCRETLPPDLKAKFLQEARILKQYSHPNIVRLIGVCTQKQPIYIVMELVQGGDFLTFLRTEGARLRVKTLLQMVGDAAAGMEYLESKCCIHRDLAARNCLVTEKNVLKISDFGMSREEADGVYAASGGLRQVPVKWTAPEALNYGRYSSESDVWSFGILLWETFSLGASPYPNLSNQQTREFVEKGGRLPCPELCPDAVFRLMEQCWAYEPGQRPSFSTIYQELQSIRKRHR

[3] = biological target: T1, Serine/threonine-protein kinase 3 (Homo sapiens) (UniProt Q13188); experiment: Binding affinity to human recombinant STK3 expressed in Escherichia coli assessed as thermal shift by differential scanning fluorimetry; procedure, shortened: as §1
T1 sequence (whole entry): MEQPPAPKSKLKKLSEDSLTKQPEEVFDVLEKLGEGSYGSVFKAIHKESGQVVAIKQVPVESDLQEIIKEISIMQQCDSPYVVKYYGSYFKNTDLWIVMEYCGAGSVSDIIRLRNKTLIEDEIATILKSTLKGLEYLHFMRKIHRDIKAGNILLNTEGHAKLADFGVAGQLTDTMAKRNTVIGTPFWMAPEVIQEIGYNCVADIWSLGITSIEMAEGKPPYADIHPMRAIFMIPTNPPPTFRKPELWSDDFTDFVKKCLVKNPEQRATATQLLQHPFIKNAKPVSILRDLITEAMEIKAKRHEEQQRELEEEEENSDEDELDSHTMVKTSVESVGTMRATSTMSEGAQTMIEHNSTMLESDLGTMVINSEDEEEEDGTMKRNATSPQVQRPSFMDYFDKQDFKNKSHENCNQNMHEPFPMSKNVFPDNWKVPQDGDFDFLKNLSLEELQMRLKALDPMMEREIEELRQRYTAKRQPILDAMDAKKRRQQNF

[4] = biological target: STE20-like serine/threonine-protein kinase (Homo sapiens) (UniProt Q9H2G2); experiment: Binding affinity to human recombinant SLK expressed in Escherichia coli assessed as thermal shift by differential scanning fluorimetry; procedure, shortened: as §1
Chain of STE20-like serine/threonine-protein kinase (Homo sapiens) (Q9H2G2 whole entry, looked up): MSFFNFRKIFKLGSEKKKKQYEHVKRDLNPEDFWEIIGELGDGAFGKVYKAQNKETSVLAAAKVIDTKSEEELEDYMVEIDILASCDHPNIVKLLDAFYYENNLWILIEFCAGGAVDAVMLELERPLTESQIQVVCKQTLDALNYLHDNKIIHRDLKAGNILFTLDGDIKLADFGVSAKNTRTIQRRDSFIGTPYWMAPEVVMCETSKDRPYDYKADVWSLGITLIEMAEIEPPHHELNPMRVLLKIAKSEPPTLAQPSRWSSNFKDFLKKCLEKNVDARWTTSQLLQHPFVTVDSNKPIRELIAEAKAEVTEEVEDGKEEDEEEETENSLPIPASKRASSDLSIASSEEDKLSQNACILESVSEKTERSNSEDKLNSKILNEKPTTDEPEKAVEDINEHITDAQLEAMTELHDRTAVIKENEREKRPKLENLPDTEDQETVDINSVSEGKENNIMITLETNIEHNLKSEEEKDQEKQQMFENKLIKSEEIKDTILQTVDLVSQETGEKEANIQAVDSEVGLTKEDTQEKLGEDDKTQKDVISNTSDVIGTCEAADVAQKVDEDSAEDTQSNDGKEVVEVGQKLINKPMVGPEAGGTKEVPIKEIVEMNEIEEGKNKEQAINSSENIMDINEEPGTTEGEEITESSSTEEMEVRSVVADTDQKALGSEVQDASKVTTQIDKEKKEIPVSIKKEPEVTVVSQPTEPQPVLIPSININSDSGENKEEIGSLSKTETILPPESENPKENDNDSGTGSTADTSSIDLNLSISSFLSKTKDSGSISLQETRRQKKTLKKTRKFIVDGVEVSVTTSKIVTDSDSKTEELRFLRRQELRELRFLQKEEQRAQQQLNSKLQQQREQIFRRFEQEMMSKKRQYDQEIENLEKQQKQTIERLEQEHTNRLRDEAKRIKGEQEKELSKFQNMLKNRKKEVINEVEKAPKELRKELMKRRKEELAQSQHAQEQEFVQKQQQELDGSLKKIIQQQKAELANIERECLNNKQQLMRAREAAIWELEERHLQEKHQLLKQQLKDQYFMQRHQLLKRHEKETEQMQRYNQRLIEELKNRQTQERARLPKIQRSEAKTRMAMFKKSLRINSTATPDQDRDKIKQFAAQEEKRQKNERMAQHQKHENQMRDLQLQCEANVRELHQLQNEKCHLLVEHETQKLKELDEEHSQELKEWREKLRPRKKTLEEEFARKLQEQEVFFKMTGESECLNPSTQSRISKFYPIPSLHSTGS

[5] = biological target: Serine/threonine-protein kinase 10 (Homo sapiens) (UniProt O94804); experiment: Binding affinity to human recombinant LOK expressed in Escherichia coli assessed as thermal shift by differential scanning fluorimetry; procedure, shortened: as §1
Chain of Serine/threonine-protein kinase 10 (Homo sapiens) (O94804 whole entry, looked up): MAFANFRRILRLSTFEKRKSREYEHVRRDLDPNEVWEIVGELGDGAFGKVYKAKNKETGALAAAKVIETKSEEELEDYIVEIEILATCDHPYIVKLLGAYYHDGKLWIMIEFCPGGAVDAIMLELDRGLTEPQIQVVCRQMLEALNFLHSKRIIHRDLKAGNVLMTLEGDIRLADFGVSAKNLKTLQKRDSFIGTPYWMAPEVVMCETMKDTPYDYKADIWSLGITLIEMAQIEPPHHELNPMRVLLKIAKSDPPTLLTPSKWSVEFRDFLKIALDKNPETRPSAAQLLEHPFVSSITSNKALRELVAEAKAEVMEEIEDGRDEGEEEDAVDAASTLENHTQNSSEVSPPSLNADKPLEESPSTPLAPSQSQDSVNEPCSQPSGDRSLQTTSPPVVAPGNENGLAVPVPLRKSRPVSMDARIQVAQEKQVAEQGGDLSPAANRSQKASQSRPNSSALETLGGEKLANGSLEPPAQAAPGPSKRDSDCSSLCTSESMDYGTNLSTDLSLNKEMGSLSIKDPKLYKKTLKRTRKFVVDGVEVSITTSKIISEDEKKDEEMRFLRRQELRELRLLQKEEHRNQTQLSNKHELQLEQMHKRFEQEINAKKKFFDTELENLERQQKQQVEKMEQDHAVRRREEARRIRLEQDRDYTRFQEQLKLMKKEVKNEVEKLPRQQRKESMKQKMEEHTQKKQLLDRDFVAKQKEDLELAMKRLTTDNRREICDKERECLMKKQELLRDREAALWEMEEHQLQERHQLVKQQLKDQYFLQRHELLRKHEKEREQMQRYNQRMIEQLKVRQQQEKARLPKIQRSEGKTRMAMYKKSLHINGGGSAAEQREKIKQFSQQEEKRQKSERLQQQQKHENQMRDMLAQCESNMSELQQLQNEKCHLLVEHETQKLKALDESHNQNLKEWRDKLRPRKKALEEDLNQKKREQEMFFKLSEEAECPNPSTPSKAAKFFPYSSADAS

[6] = biological target: T2, Carbonyl reductase [NADPH] 1 (Homo sapiens) (UniProt P16152); experiment: Binding affinity to human recombinant carbonyl reductase 1 expressed in Escherichia coli assessed as thermal shift by differential scanning fluorimetry in absence of cofactor; procedure, shortened: as §1
T2 sequence (whole entry): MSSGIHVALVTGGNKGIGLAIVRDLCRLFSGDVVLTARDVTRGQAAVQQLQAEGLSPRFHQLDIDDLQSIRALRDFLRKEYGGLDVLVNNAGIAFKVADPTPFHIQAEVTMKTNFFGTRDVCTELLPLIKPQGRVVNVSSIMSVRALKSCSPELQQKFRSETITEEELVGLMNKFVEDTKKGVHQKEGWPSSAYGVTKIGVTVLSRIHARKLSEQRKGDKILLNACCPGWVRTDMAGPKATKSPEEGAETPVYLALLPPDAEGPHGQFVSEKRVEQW

[7] = biological target: T2, Carbonyl reductase [NADPH] 1 (Homo sapiens); experiment: Binding affinity to human recombinant carbonyl reductase 1 expressed in Escherichia coli assessed as thermal shift by differential scanning fluorimetry in presence of NADPH; procedure, shortened: as §1
[8] = biological target: T3, Carbonyl reductase [NADPH] 3 (Homo sapiens) (UniProt O75828); experiment: Binding affinity to human recombinant carbonyl reductase 3 expressed in Escherichia coli assessed as thermal shift by differential scanning fluorimetry in presence of NADPH; procedure, shortened: as §1
T3 sequence (whole entry): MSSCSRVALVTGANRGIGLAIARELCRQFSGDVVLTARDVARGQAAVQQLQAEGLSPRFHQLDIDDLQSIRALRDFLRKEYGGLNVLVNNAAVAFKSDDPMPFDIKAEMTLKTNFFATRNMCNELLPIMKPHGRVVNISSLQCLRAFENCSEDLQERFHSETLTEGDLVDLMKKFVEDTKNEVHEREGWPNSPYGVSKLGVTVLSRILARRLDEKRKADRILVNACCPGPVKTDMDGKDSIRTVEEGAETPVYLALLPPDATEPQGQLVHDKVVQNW

SMILES	Tm [1] [°C]	Tm (Homo sapiens) [°C]	Tm [2] [°C]	Tm [3] [°C]	Tm [4] [°C]	Tm [5] [°C]	Tm [6] [°C]	Tm [7] [°C]	Tm [8] [°C]
COc1cc2c(c(OC)c1)C(=O)O[C@@H](C)CCC[C@@H](O)[C@@H](C)CC/C=C/2	< 2	< 2	< 2	< 2	< 2	< 2	< 2	< 2	< 2
COC1=C2C[C@@H](C)C[C@H](OC)[C@H](O)[C@@H](C)/C=C(\C)[C@H](OC(N)=O)[C@@H](OC)/C=C\C=C(/C)C(=O)NC(=CC1=O)C2=O	< 2	< 2	< 2	< 2	< 2	< 2	< 2	< 2	< 2
COc1cc2c(c(OC)c1)C(=O)O[C@@H](C)CCCC(=O)[C@@H](C)CC/C=C/2	< 2	< 2	< 2	< 2	< 2	< 2	< 2	< 2	< 2
COc1cc(O)c2c(c1)/C=C/CC[C@H](C)C(=O)CCC[C@H](C)OC2=O	< 2	< 2	< 2	< 2	2.5	< 2	< 2	< 2	< 2
C[C@H]1CCCC(=O)[C@@H](C)CC/C=C/c2cc(O)cc(O)c2C(=O)O1	< 2	< 2	< 2	< 2	3.5	< 2	< 2	< 2	< 2
C[C@@H]1C[C@H]2O[C@@H]2/C=C\C=C\C(=O)Cc2c(Cl)c(O)cc(O)c2C(=O)O1 [RADICICOL]	< 2	< 2	< 2	< 2	< 2	< 2	< 2	< 2	< 2
C[C@H]1CCCC(=O)CCC/C=C/c2cc(O)cc(O)c2C(=O)O1	< 2	< 2	< 2	< 2	4.4	4.6	< 2	< 2	< 2
